Screens (PubChem BioAssay)
This is a sample that favours compounds with a hit; in the whole collection about 2.5% have one here.
PAD4 inh: PAD4 (human) enzyme inhibition; recombinant PAD4, RCA probe fluorescence polarization; inhibition, % at 6.36 µM; hit rate 0.41% among 330,000; AID 485272;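 active means percent inhibition above a cutoff equal to the mean of all tested compounds plus 3 SD, cut at about 15% in these data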
PRMT1 FP inh: blocks human protein arginine methyltransferase 1; recombinant PRMT1, activity-based probe fluorescence polarization; Q99873; inhibition, % at 2.79 µM; hit rate 1.3% among 370,000;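 active means inhibition above about 21% made by adding two undisclosed values, limit read from the data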
GSTO1 inh: blocks human GSTO1 in RBBP9 counter-screen. P78417. recombinant GSTO1, activity-based probe fluorescence polarization. inhibition, % at 5.96 µM. hit rate 1.1% among 300,000;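 active means inhibition above the campaign mean inhibition plus 3 SD, cut at about 35% in these data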
TDP2 inh: TDP2 (human) inhibition, absorbance primary screen | O95551 | recombinant TDP2, T5PNP hydrolysis, p-nitrophenol absorbance 415 nm | inhibition, % at 12.8 µM | hit rate 0.34% among 370,000 | AID 720702;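 active means inhibition above the mean of all tested compounds plus 3 SD, set per campaign, cut at about 25% in these data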
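Test system: human TDP2 enzyme; Input: 120 nM TDP2 per well; Buffer or medium: Mg2+-containing Tris-HCl buffer, pH 7.5; Reagent: 5 mM T5PNP; Dosing: 12.8 µM single point, 1% DMSO; Incubation: reaction 2 h, 37 °C; Detection: p-Nitrophenol epi absorbance; Read-out: % inhibition relative to enzyme-containing and enzyme-free wells; Replicates: single well per compound.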
eLon inh: inhibits E. coli Lon protease; P0A9M0; inhibition, % at 7.94 µM; purified E. coli Lon protease, fluorescence polarization; hit rate 0.42% among 360,000; AID 602123; in the data active means inhibition above about 13%, passing the limit was not always enough
TDP2 inh conf: human TDP2 inhibition, confirmation | shares compounds with TDP2 inh | recombinant human TDP2, absorbance read-out | inhibition, % at 12.8 µM | hit rate 22% among 1,100; in the data active means inhibition above about 25%
Large screens that a line does not name were inactive (follow-up assays come after a bar, where shown).

COc1ccc(CNC(=O)c2ccc(CS(=O)(=O)c3ccccc3C)o2)cc1	TDP2 inh 26 | TDP2 inh conf inactive
COc1cc(CCC(=O)Nc2nccs2)cc(OC)c1OC	TDP2 inh 29 | TDP2 inh conf inactive
CCNC(=O)N(C)[C@H]1C[C@H]2c3[nH]c4cccc(-c5ccc6c(c5)OCO6)c4c3CCN2C[C@H]1[C@H](C)O	none (no result: PAD4 inh, GSTO1 inh, eLon inh)
CN1CC=C(c2ccccc2)N(c2ccc(Br)cc2)C1=O	none (no result: PAD4 inh, GSTO1 inh, eLon inh)
CCCN1CCN(CCCNC(=O)Cn2nc(C)n3c(cc4cc(OC)ccc43)c2=O)CC1	TDP2 inh 27 | TDP2 inh conf inactive
Cn1c(SCC(=O)Nc2ccc3[nH]c(=O)[nH]c3c2)nnc1-c1ccc(F)cc1	TDP2 inh 29 | TDP2 inh conf inactive
COC(=O)C1CN(Cc2ccc(F)cc2)CCS(=O)(=O)N1Cc1cn(Cc2ccc(Cl)cc2)nn1 (centres undefined)	none (no result: PAD4 inh, GSTO1 inh, eLon inh)
O=C(NC1CCCCN(Cc2ccc(OC(F)(F)F)cc2)C1=O)c1ccc(F)c(F)c1 (centres undefined)	none (no result: PAD4 inh, GSTO1 inh, eLon inh)
CCC(CO)Oc1cc(NC(=O)c2cccc(OC)c2)c2ncn(C(C)C)c2c1 (centres undefined)	TDP2 inh 26 (no result: GSTO1 inh) | TDP2 inh conf 31
C=CCN(C)CC#Cc1ccc(C)cc1	none (no result: PAD4 inh, GSTO1 inh, eLon inh)
CC(C)C[C@H]1COc2cccc(F)c2S(=O)(=O)N1Cc1cn(Cc2ccc(C(F)(F)F)cc2)nn1	none (no result: PAD4 inh, GSTO1 inh, eLon inh)
CC(C)CNc1cccc2c1S(=O)(=O)N(Cc1cn(Cc3ccc(C(F)(F)F)cc3)nn1)Cc1ccccc1O2	none (no result: PAD4 inh, GSTO1 inh, eLon inh)
COc1ccc(-c2cc(-c3nnc(SCC(=O)Nc4ccccc4-c4ccccc4)n3N)[nH]n2)cc1	none (no result: PAD4 inh, GSTO1 inh, eLon inh)
Cc1[nH]n(-c2ccccc2)c(=O)c1/C=N/N1C(=O)c2cccc3cccc(c23)C1=O	TDP2 inh 31 | TDP2 inh conf inactive
CCOc1ccc(-n2c(SCC(=O)Nc3ccc(OCc4ccccc4)cc3)nnc2-c2ccc(Cl)cc2)cc1	none (no result: PAD4 inh, GSTO1 inh, eLon inh)
Cc1sc2ncnc(N(C)CCc3ccccn3)c2c1C	TDP2 inh 26 | TDP2 inh conf inactive
COc1cc(CN2CCN(Cc3cccc(OC)c3OC)CC2)cc(OC)c1	TDP2 inh 26 | TDP2 inh conf inactive
CCCCCCCCN1C(=O)[C@@H](CC(=O)N2CCN(C(=O)OCC)CC2)C[C@@]2(C(=O)OC)C1=C[C@H](COCc1ccccc1)O[C@@H]2C	none (no result: PAD4 inh, GSTO1 inh, eLon inh)
N/C(=N\N=C\c1ccc(Br)o1)c1nonc1N	TDP2 inh 30 | TDP2 inh conf inactive
CC1(C)CC(=O)C=C(NNC(=O)c2ccccc2)C1	none
COc1ccc(OC)c(N/C(C)=C/C(=O)c2ccccc2)c1	none
CC(C)(C)c1ccc(C(=O)NCCCNC(=O)c2ccco2)cc1	TDP2 inh 28 | TDP2 inh conf inactive
O=C(CNS(=O)(=O)c1ccc(Br)s1)N1CCN(c2ccccn2)CC1	none (no result: PAD4 inh, GSTO1 inh, eLon inh)
Cc1ccc(C(=O)N/C(=C\c2cn(C)c3ccccc23)C(=O)NCCCN2CCOCC2)cc1	none
O=C1C(NS(=O)(=O)c2ccccc2)=C(N2CCN(c3ccc(F)cc3)CC2)C(=O)c2ccccc21	none
N#Cc1ccc(OCc2ccc(C(=O)O)o2)cc1	TDP2 inh 26 | TDP2 inh conf inactive
O=C(COC(=O)c1ccccc1SCC(=O)N1CCCC1)NC1CCCCC1	TDP2 inh 26 | TDP2 inh conf inactive
COCCCN1C(=O)[C@H](CC(=O)N2CCCCC2)[C@]2(C(=O)OC)CCCCC=C12	none (no result: PAD4 inh, GSTO1 inh, eLon inh)
C=CCN1C(C(=O)OC)CN(Cc2cn(Cc3ccc(F)cc3)nn2)CCS1(=O)=O (centres undefined)	none (no result: PAD4 inh, GSTO1 inh, eLon inh)
O=S(=O)(c1ccc(S(=O)(=O)N2CCCC2)cc1)N1CCCCCC1	none
Cc1[nH]n(-c2ccc(Cl)cc2)c(=O)c1/C=N/c1nnc(-c2ccccc2)s1	TDP2 inh 37 | TDP2 inh conf inactive
CCC(=O)Nc1cc2c(C)cc(=O)oc2cc1C	none
O=C(c1ccc2c(c1)OCO2)[C@@H]1[C@@H]2C(=O)N(C3CCCCC3)C(=O)[C@@H]2C2c3ccccc3C=CN21 (some centres undefined)	none (no result: PAD4 inh, GSTO1 inh)
CC1CCN(C(=O)c2ccc3c(c2)C(=O)c2ccccc2-3)CC1	none (no result: PAD4 inh, GSTO1 inh)
Cc1ccc(Nc2c([N+](=O)[O-])c(=O)n(C)c3ccccc23)cc1C	none
Cc1[nH]n(-c2ccccc2)c(=O)c1C=NCc1ccncc1	TDP2 inh 27 | TDP2 inh conf inactive
COc1ccc2nc(/N=C/c3c(C)[nH]n(-c4ccc(C)cc4)c3=O)sc2c1	TDP2 inh 31 | TDP2 inh conf inactive
Nc1c(S(=O)(=O)c2cccs2)c2nc3ccccc3nc2n1Cc1ccccc1	TDP2 inh 44 | TDP2 inh conf inactive
O=S(=O)(c1ccc(S(=O)(=O)N2CCC(O)CC2)cc1)N1CCCC1	TDP2 inh 25 | TDP2 inh conf inactive
COc1cccc(/C=C2\SC(=S)N(CC(=O)N(C)C3CCS(=O)(=O)C3)C2=O)c1 (centres undefined)	TDP2 inh 30 | TDP2 inh conf inactive
COc1ccc(CN2CN3Cc4ccc(C)cc4C3CS2(=O)=O)cc1 (centres undefined)	none (no result: PAD4 inh, GSTO1 inh, eLon inh)
Cc1cccc(-n2c3nc(=O)[nH]c(=O)c-3cc3cc([N+](=O)[O-])ccc32)c1	TDP2 inh 54 | TDP2 inh conf 47
O=C(NC(N1CCOCC1)C(Cl)(Cl)Cl)c1ccccc1Cl (centres undefined)	TDP2 inh 27 | TDP2 inh conf inactive
COc1ccc(CCNCC(=O)Nc2ccc(C)c(S(=O)(=O)N(C)C)c2)cc1OC	TDP2 inh 32 | TDP2 inh conf inactive
COc1ccc(O)c(C2=Nc3ccccc3N=C(c3cccs3)C2)c1	none
CCOC(=O)C1CCN(C(=O)c2ccc(C)o2)CC1	none (no result: GSTO1 inh)
COc1ccc(S(=O)(=O)NCc2cccnc2)cc1NC(=O)c1ccc(Cl)cc1	none
C[C@H](O)[C@@H]1CN2CCc3c([nH]c4cccc(-c5ccccc5)c34)[C@@H]2C[C@@H]1N(C)C(=O)Nc1ccccc1	none (no result: PAD4 inh, GSTO1 inh, eLon inh)
O=C(CCn1c(=O)oc2ccc(Cl)cc21)N1CCN(c2ccccc2)CC1	TDP2 inh 25 | TDP2 inh conf inactive
O=C(c1cccnc1)N1CCN(Cc2ccc3ccccc3c2)CC1	TDP2 inh 31 | TDP2 inh conf inactive
CCOC(=O)CSC1=NC(=O)/C(=C/c2ccc(Br)cc2)S1	TDP2 inh 25 | TDP2 inh conf inactive
CC[C@@]1(O)C(=O)OCc2c1cc1n(c2=O)Cc2cc3c(N)cccc3nc2-1	none
C/C(=N/NS(=O)(=O)c1ccc(Br)cc1)c1c[nH]c2ccccc12	TDP2 inh 25 | TDP2 inh conf inactive
COC1=C(Nc2ccc(C)cc2)C(=O)c2ccccc2C1=O	TDP2 inh 55 | TDP2 inh conf inactive
O=[N+]([O-])c1ccc2c(c1)nnn2-c1ccccc1	TDP2 inh 24 | TDP2 inh conf inactive
O=C(COC(=O)c1cc(Br)ccc1O)NC1CCCCCC1	none
CC(C)Oc1ccc(S(=O)(=O)N2CCOCC2)cc1NC(=O)Cc1c(F)cccc1Cl	TDP2 inh 29 | TDP2 inh conf inactive
